Experimental data from ChEMBL document CHEMBL4842325, “Lanosterol 14α-demethylase (CYP51)/histone deacetylase (HDAC) dual inhibitors for treatment of Candida tropicalis and Cryptococcus neoformans infections” (Eur J Med Chem, 2021).
In brackets after ≈: the same amount, converted by molar mass. Activity calls are given as the source filed them. The rule behind the calls is not given here.

Key:
Candida tropicalis [1] = assay: microbe, parasite or virus in culture; assay type: functional; conditions: 3890, time 48 hrs
Candida albicans [2] = assay: Antifungal activity against fluconazole-sensitive Candida albicans SC5314 assessed as inhibition of fungal growth; assay type: functional
Candida albicans [3] = assay: microbe, parasite or virus in culture; assay type: functional; conditions: 7781
Candida albicans [4] = assay: microbe, parasite or virus in culture; assay type: functional; conditions: 4108
Candida albicans [5] = assay: Antifungal activity against fluconazole-sensitive Candida albicans 9770 assessed as inhibition of fungal growth; assay type: functional
HUVEC = assay: Cytotoxicity against human HUVEC assessed as reduction in cell viability; assay type: cell-based
Cryptococcus neoformans [6] = assay: Inhibition of capsule formation in Cryptococcus neoformans H99 assessed as reduction in capsule size at 40 to 50 ug/ml incubated for 24 hrs by laser scanning confocal microscopic analysis; assay type: functional; conditions: dose 40-50 µg/ml
In short: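 Exponential C. neoformans H99 resuspended in PBS at 1 × 10⁷ cells/mL. Cells cultured in DMEM with FBS and compound at 37 °C under 10% CO₂ for 24 h, with an untreated control. Stained with India ink and imaged by laser scanning confocal microscopy at 63×, 10 random fields. Whole-cell and cell-body diameters measured to derive capsule size.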

Cryptococcus neoformans [7] = assay: Downregulation of CAP10 gene expression in Cryptococcus neoformans H99 at 2 ug/ml measured after 24 hrs by qRT-PCR analysis; assay type: functional; conditions: dose 2.0 µg/ml
In short: (§1)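 Exponential-phase C. neoformans H99 inoculated into 50 mL YPD with compound. Incubated 35 °C for 24 h, then cultures ground in liquid nitrogen for RNA isolation. Transcript levels of capsule-associated genes quantified by RT-qPCR. Three independent experiments, mean ± SD, t-test.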

Cryptococcus neoformans [8] = assay: Downregulation of CAP60 gene expression in Cryptococcus neoformans H99 at 2 ug/ml measured after 24 hrs by qRT-PCR analysis; assay type: functional; conditions: dose 2.0 µg/ml
In short: (§2)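 Exponentially growing C. neoformans H99 inoculated into 50 mL YPD with compound and incubated 35 °C for 24 h. Cells ground in liquid nitrogen before total RNA isolation, then reverse transcription and real-time RT-qPCR. Means ± SD of three independent assays.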

Cryptococcus neoformans [9] = assay: Downregulation of CAP59 gene expression in Cryptococcus neoformans H99 at 2 ug/ml measured after 24 hrs by qRT-PCR analysis; assay type: functional; conditions: dose 2.0 µg/ml
In short: as §1

Candida tropicalis [10] = assay: Inhibition of CYP51 in Candida tropicalis 5008 assessed as obtusifoliol level at 4 ug/ml by GC-MS analysis; parameters: scale not given: the % may be the effect or the level left; conditions: dose 4.0 µg/ml
Candida tropicalis [11] = assay: Inhibition of CYP51 in Candida tropicalis 5008 assessed as eburicol level at 4 ug/ml by GC-MS analysis; parameters: scale not given: the % may be the effect or the level left; conditions: dose 4.0 µg/ml
Cryptococcus neoformans [12] = assay: Inhibition of CYP51 in Cryptococcus neoformans H99 assessed as ergosterol level at 4 ug/ml by GC-MS analysis (reference value: 60.18%); parameters: scale not given: the % may be the effect or the level left; conditions: dose 4.0 µg/ml
Cryptococcus neoformans [13] = assay: Inhibition of CYP51 in Cryptococcus neoformans H99 assessed as eburicol level at 4 ug/ml by GC-MS analysis (reference value: 39.82%); parameters: scale not given: the % may be the effect or the level left; conditions: dose 4.0 µg/ml
Candida tropicalis [14] = assay: Downregulation of ERG11 mRNA expression in Candida tropicalis 5008 at 4 ug/ml measured after 24 hrs by qRT-PCR analysis; assay type: functional; conditions: dose 4.0 µg/ml
In short: (§3)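 Exponential-phase C. tropicalis 5008 inoculated into 10 mL YPD with compound at several concentrations, DMSO as blank control. Incubated 35 °C for 24 h. Total RNA isolated on columns and reverse-transcribed. Real-time RT-PCR with ACT1 as internal control. Mean of 3 independent assays ± SD.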

Candida tropicalis [15] = assay: Downregulation of MDR1 mRNA expression in Candida tropicalis 5008 at 4 ug/ml measured after 24 hrs by qRT-PCR analysis; assay type: functional; conditions: dose 4.0 µg/ml
In short: as §3

[16] = Inhibition of HDAC in Candida tropicalis 5008 using Boc-Lys(Ac)-AMC as substrate preincubated with protoplast for 12 hrs followed by incubation with substrate for 6 hrs by fluorimetric assay
In short: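 Whole-cell assay on C. tropicalis 5008, 100 mg wet weight of exponential-phase cells. Cell wall removed with snailase to give protoplasts, which were dispersed in PBS. Protoplasts incubated with compound at 35 °C for 12 h. Boc-Lys(Ac)-AMC then added to a final 30 µM and incubated 37 °C for 6 h. Stop solution added, 37 °C for 2 h. Fluorescence read at Ex 360/Em 460 nm and converted to HDAC inhibition rate.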

[17] = Inhibition of HDAC in Cryptococcus neoformans H99 using Boc-Lys(Ac)-AMC as substrate preincubated with protoplast for 12 hrs followed by incubation with substrate for 6 hrs by fluorimetric assay
Cryptococcus neoformans [18] = assay: Downregulation of RPD3 mRNA expression in Cryptococcus neoformans H99 at 2 ug/ml measured after 24 hrs by qRT-PCR analysis; assay type: functional; conditions: dose 2.0 µg/ml
In short: as §2

Cryptococcus neoformans [19] = assay: Downregulation of HOS2 mRNA expression in Cryptococcus neoformans H99 at 2 ug/ml measured after 24 hrs by qRT-PCR analysis; assay type: functional; conditions: dose 2.0 µg/ml
In short: as §2

Cryptococcus neoformans [20] = assay: Downregulation of CLR62 mRNA expression in Cryptococcus neoformans H99 at 2 ug/ml measured after 24 hrs by qRT-PCR analysis; assay type: functional; conditions: dose 2.0 µg/ml
In short: as §2

Cryptococcus neoformans [21] = assay: Downregulation of HDA1 mRNA expression in Cryptococcus neoformans H99 at 2 ug/ml measured after 24 hrs by qRT-PCR analysis; assay type: functional; conditions: dose 2.0 µg/ml
In short: as §2

Cryptococcus neoformans [22] = assay: Downregulation of CLR61 mRNA expression in Cryptococcus neoformans H99 at 2 ug/ml measured after 24 hrs by qRT-PCR analysis; assay type: functional; conditions: dose 2.0 µg/ml
In short: as §2

Cryptococcus neoformans [23] = assay: Downregulation of HOS3 mRNA expression in Cryptococcus neoformans H99 at 2 ug/ml measured after 24 hrs by qRT-PCR analysis; assay type: functional; conditions: dose 2.0 µg/ml
In short: as §2

Cryptococcus neoformans [24] = assay: Antifungal activity against Cryptococcus neoformans H99 infected in ICR mouse model assessed as reduction in fungal burden in brain at 20 mg/kg, po administered once a day for 5 days; assay type: functional, organism-based; conditions: time 5.0 day
In short: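 Immunosuppression by intraperitoneal cyclophosphamide 24 h before infection. Infected on day 0 by intravenous 2 × 10⁵ CFU C. neoformans H99. Oral treatment once daily for 5 consecutive days, starting 24 h post infection; saline group as blank. Brains taken on day 6 and homogenized, dilutions plated on SDA at 35 °C for 48 h. Colonies counted for burden; groups compared by ANOVA.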

Candida tropicalis [25] = assay: Antifungal activity against Candida tropicalis 5008 assessed as inhibition of fungal filamentation by measuring reduction in hyphae formation at 1 ug/ml incubated for 7 hrs by cell inverted imaging microscopic analysis; assay type: functional, organism-based; conditions: dose 1.0 µg/ml
In short: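 C. tropicalis 5008 from exponential YEPD culture diluted in spider medium to 1 × 10⁵ CFU/mL. Compound added at several concentrations, with fluconazole as positive drug. Incubated 37 °C for 7 h, then morphology compared with the no-drug group by live-cell inverted microscopy.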

Candida tropicalis [26] = assay: Antifungal activity against fluconazole-resistant Candida tropicalis 5008 assessed as inhibition of cell proliferation at 32 ug/ml measured for 48 hrs by time growth curve assay; assay type: functional, organism-based; conditions: dose 32.0 µg/ml
In short: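 Exponential-phase cells from YEPD resuspended in 3 mL fresh RPMI 1640 at 1 × 10⁵ cells/mL (C. tropicalis 5008) or 1 × 10⁶ cells/mL (C. neoformans H99). Compound at several concentrations; cultures shaken at 240 rpm, 30 °C. Growth read as OD₆₃₀ at 0, 6, 12, 24, 36 and 48 h. Done in triplicate.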

Question: Which MIC80 (Candida tropicalis [1]) does the source give for `O=C(CCCCCCCOc1ccc(CN2CCN(CC(O)(Cn3cncn3)c3ccc(F)cc3F)CC2)cc1)NO` (configuration not stated) here?
Answer: The MIC80 was 0.5 µg/mL (≈ 0.852 µM).

Question: What about the MIC80 (Candida albicans [2]) of the same compound?
Answer: Its MIC80 is 8 µg/mL (≈ 13.6 µM).

Question: What about the MIC80 (Candida albicans [3]) of the same compound?
Answer: The MIC80 was 1 µg/mL (≈ 1.7 µM).

Question: What about the MIC80 (Candida albicans [4]) of the same compound?
Answer: The MIC80 was 8 µg/mL (≈ 13.6 µM).

Question: What about the MIC80 (Candida albicans [5]) of the same compound?
Answer: Its MIC80 is 16 µg/mL (≈ 27.3 µM).

Question: And the IC50 (HUVEC)?
Answer: Its IC50 is 5.9 µg/mL (≈ 10.1 µM).

Question: What about the inhibition (Cryptococcus neoformans [6]) of the same compound?
Answer: Its inhibition is “Active”.

Question: And the inhibition (Cryptococcus neoformans [7])?
Answer: The inhibition was “Active”.

Question: And the inhibition (Cryptococcus neoformans [8])?
Answer: The inhibition was “Active”.

Question: And the inhibition (Cryptococcus neoformans [9])?
Answer: The inhibition was “inactive”.

Question: And the Activity (Candida tropicalis [10])?
Answer: Its Activity is 16%.

Question: And the Activity (Candida tropicalis [11])?
Answer: The Activity was 69.3%.

Question: And the Activity (Cryptococcus neoformans [12])?
Answer: The Activity was 19.1%.

Question: What about the Activity (Cryptococcus neoformans [13]) of the same compound?
Answer: Its Activity is 71.3%.

Question: What about the inhibition (Candida tropicalis [14]) of the same compound?
Answer: Its inhibition is “Active”.

Question: And the inhibition (Candida tropicalis [15])?
Answer: The inhibition was “Active”.

Question: And the IC50 [16]?
Answer: The IC50 was 2.38 µM.

Question: And the IC50 [17]?
Answer: Its IC50 is 12.6 µM.

Question: And the inhibition (Cryptococcus neoformans [18])?
Answer: Its inhibition is “Active”.

Question: And the inhibition (Cryptococcus neoformans [19])?
Answer: Its inhibition is “Active”.

Question: What about the inhibition (Cryptococcus neoformans [20]) of the same compound?
Answer: The inhibition was “Active”.

Question: What about the inhibition (Cryptococcus neoformans [21]) of the same compound?
Answer: Its inhibition is “Active”.

Question: And the inhibition (Cryptococcus neoformans [22])?
Answer: Its inhibition is “Active”.

Question: What about the inhibition (Cryptococcus neoformans [23]) of the same compound?
Answer: The inhibition was “Active”.

Question: What about the Activity (Cryptococcus neoformans [24]) of the same compound?
Answer: The Activity was “Active”.

Question: And the Activity (Candida tropicalis [25])?
Answer: The Activity was “Active”.

Question: What about the Activity (Candida tropicalis [26]) of the same compound?
Answer: The Activity was “Active”.
